Results collected from several papers.
Each line is one published result; the experiments were not run side by side.
Observed: cell growth or viability

| Compound | cell line | test | conditions | CC50 |
| --- | --- | --- | --- | --- |
| CCOP(=O)(OCC)[C@@H]1C[C@@H](n2cc(-c3cccc(F)c3)nn2)ON1C (racemic) | human T-lymphocyte |  | 72 h | > 250 µM |
| N=C(N)c1ccc(OCCCCCOc2ccc(C(=N)N)cc2)cc1 | Huh-7 | MTT | 24 h | 9.24 µM |
| CCOP(=O)(OCC)[C@@H]1C[C@@H](n2cc(-c3ccccn3)nn2)ON1C (racemic) | human T-lymphocyte |  | 72 h | > 250 µM |
| O=C(CNc1nc(NS(=O)(=O)c2ccccc2)ncc1-c1nc2ccccc2s1)c1ccc(Br)cc1 | BGM |  |  | 220 µg/mL |
| O=C1OC[C@H]2OC(O)[C@H](O)[C@@H](O)[C@@H]2OC(=O)c2cc(O)c(O)c(O)c2-c2c(O)c(O)c3oc(=O)c4c(c(O)c(O)c5oc(=O)c2c3c54)-c2c1cc(O)c(O)c2O (mixture of isomers) | Huh-7 | MTT |  | > 5000 µM |
| Cc1cc(NCCc2ccccc2)nc(NC(=N)Nc2ccc(Cl)cc2)n1 | Huh-7 | MTT | 24 h | 15.2 µM |
| CCOP(=O)(OCC)[C@@H]1C[C@H](n2cc(C(=O)OC)nn2)ON1C (relative stereo) | human T-lymphocyte |  | 72 h | > 250 µM |
| CN1CCC(NCc2cccc(-c3ccc(S(=O)(=O)NCc4ccccc4)cc3)c2)CC1 | Huh-7 | MTT | 24 h | 6.84 µM |
| COc1ccc(NC(=O)N2CCCCN3[C@H](CN(C)S(C)(=O)=O)[C@H](c4ccc(C#Cc5ccccc5)cc4)[C@@H]3C2)cc1 | HEK-293T |  |  | > 40 µM |
| CCOP(=O)(OCC)[C@@H]1C[C@H](n2cc(-c3nccn3C)nn2)ON1C | human T-lymphocyte |  | 72 h | > 250 µM |
| O=C(O)CCCc1cc2cc(Cl)ccc2n1S(=O)(=O)c1ccc2ncsc2c1 | LX-2 | ATP luminescence | 48 h, serum-free | > 40 µM |
| O=C(O)c1ccc(-n2nc(-c3ccccc3O)nc2-c2ccccc2O)cc1 | Huh-7 | MTT | 24 h | > 200 µM |
| CCOP(=O)(OCC)[C@@H]1C[C@H](n2cc(Cn3cnc4c(N)ncnc43)nn2)ON1C (relative stereo) | human T-lymphocyte |  | 72 h | > 250 µM |
| CCO[C@@H](Cc1ccc(OCCn2c(C)ccc2-c2ccc(SC)cc2)cc1)C(=O)O | LX-2 | ATP luminescence | 48 h, serum-free | > 50 µM |
| O=C(O)c1cc(-c2ccc(Br)cc2)nc2ccc(Cl)cc12 | Huh-7 | MTT | 24 h | 89.7 µM |
| Nc1nc(NS(=O)(=O)c2ccccc2)nc(-c2ccc(F)cc2)c1-c1nc2ccccc2s1 | BGM |  |  | 180 µg/mL |
| C[C@@H](c1cc(Cl)cc(Cl)c1)N(C)c1ncc2c(N)nc(N)nc2n1 | Huh-7 | MTT | 24 h | 57.6 µM |
| Cc1ccc(S(=O)(=O)Nc2ncc(-c3nc4ccccc4s3)c(N)n2)cc1 | BGM |  |  | 200 µg/mL |
| CCO[C@H](COc1ccc(C(F)(F)F)cc1)CSc1ccc(OCC(=O)O)c(C)c1 | LX-2 | ATP luminescence | 48 h, serum-free | > 50 µM |
| O=c1oc2c(O)c(O)cc3c(=O)oc4c(O)c(O)cc1c4c23 | Huh-7 | MTT |  | > 5000 µM |
| Nc1nc(NS(=O)(=O)c2ccccc2)ncc1-c1nc2ccccc2s1 | BGM |  |  | 220 µg/mL |
| CCOP(=O)(OCC)[C@@H]1C[C@@H](n2cc(Cn3ccc(=O)[nH]c3=O)nn2)ON1C (racemic) | human T-lymphocyte |  | 72 h | > 250 µM |
| Cc1ccc(S(=O)(=O)Nc2nc(N)c(-c3nc4ccccc4s3)c(-c3ccc(F)cc3)n2)cc1 | BGM |  |  | 190 µg/mL |
| CO[C@H]1C[C@@H](C[C@H](C)[C@H]2CC(=O)[C@@H](C)/C=C(\C)[C@H](O)[C@H](OC)C(=O)[C@@H](C)C[C@@H](C)/C=C/C=C/C=C(\C)[C@H](OC)C[C@H]3CC[C@H](C)[C@](O)(O3)C(=O)C(=O)N3CCCC[C@@H]3C(=O)O2)CC[C@@H]1OCCO (racemic) | Huh-7 | MTT | 24 h | 15.9 µM |
| CCOP(=O)(OCC)[C@@H]1C[C@H](n2cc(Cn3ccc(NC(C)=O)nc3=O)nn2)ON1C (racemic) | human T-lymphocyte |  | 72 h | > 250 µM |
| CCOc1ccc(-c2nc(CNCCc3ccc(F)cc3)cs2)cc1 | Huh-7 | MTT | 24 h | 87.8 µM |
| CCOP(=O)(OCC)[C@@H]1C[C@H](n2cc(-c3ccccc3)nn2)ON1C | human T-lymphocyte |  | 72 h | > 250 µM |
